Assays:
[1] = Cytotoxicity against ER-negative human SKBR3 cells expressing ER-alpha coexpressing ERE assessed as cell death at >50 uM; type: cell-based; settings: sk-br-3
Summary of the method: (§1)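 ER-negative SKBR3 cells cotransfected with 3xERE-TATA-luciferase, RST7-ERα and pCMV-β-gal for normalization. […] Scored as >50% decrease or increase at <20, 20–50 or >50 μM, or <20% change. 4-hydroxytamoxifen as antagonist control. Cell death above 50 μM flagged.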

[2] = biological target: T1, Estrogen receptor (Homo sapiens) (UniProt P03372); experiment: Inhibition of ER-alpha (unknown origin) transcriptional activity expressed in ER-negative human SKBR3 cells coexpressing ERE assessed as increase in reporter gene activity at >50 uM after 40 hrs relative to control; type: cell-based; design: scale not given: the % may be the effect or the level left; settings: SK-BR-3; summary of the method: as §1
T1 sequence (whole entry): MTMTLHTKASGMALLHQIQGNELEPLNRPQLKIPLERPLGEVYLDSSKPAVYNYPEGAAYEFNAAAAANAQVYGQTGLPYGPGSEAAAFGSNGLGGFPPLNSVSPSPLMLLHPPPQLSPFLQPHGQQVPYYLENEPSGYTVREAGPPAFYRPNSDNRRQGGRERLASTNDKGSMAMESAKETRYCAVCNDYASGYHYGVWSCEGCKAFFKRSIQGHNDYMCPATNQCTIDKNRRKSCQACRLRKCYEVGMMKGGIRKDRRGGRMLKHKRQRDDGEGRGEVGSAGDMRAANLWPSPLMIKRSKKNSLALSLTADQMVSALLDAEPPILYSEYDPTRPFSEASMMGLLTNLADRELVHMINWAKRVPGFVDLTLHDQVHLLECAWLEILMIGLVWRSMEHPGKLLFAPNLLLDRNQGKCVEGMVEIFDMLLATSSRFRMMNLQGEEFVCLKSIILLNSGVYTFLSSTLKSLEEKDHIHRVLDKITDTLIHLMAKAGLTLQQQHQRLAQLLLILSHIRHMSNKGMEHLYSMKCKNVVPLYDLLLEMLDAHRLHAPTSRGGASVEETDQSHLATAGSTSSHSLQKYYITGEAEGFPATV

[3] = biological target: T1, Estrogen receptor (Homo sapiens); experiment: Inhibition of ER-alpha (unknown origin) transcriptional activity expressed in ER-negative human SKBR3 cells coexpressing ERE assessed as change in reporter gene activity after 40 hrs in presence of estradiol relative to control; type: cell-based; design: concentration or dose not given beside the values; settings: SK-BR-3; summary of the method: as §1
HepG2 [4] = experiment: Cytotoxicity against human HepG2 cells expressing ER-alpha coexpressing GRIP1 assessed as cell death at >50 uM in presence of estradiol; type: cell-based
Summary of the method: (§2)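 HepG2 cells transfected with VP16-ERα, Gal4-DBD-fused GRIP1 LxxLL2 peptide and 5xGal4Luc3 reporter. […] Scored as >50% decrease or increase at <20, 20–50 or >50 μM, or <20% change. 4-hydroxytamoxifen as antagonist control. Cell death and precipitation flagged.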

HepG2 [5] = experiment: Cytotoxicity against human HepG2 cells expressing ER-alpha coexpressing GRIP1 assessed as cell death at >50 uM; type: cell-based; summary of the method: as §2
[6] = biological target: T1, Estrogen receptor (Homo sapiens); experiment: Competitive inhibition of ER-alpha (unknown origin)-GRIP1 interaction expressed in human HepG2 cells assessed as increase in reporter gene activity at >50 uM after 40 hrs relative to control; type: cell-based; design: scale not given: the % may be the effect or the level left; summary of the method: as §2
[7] = biological target: T1, Estrogen receptor (Homo sapiens); experiment: Competitive inhibition of ER-alpha (unknown origin)-GRIP1 interaction expressed in human HepG2 cells assessed as change in reporter gene activity after 40 hrs in presence of estradiol relative to control; type: cell-based; design: concentration or dose not given beside the values; summary of the method: as §2
[8] = Cytotoxicity against ER-negative human SKBR3 cells expressing ER-alpha coexpressing ERE assessed as cell death at >50 uM in presence of estradiol; type: cell-based; settings: sk-br-3; summary of the method: as §1
[9] = biological target: T1, Estrogen receptor (Homo sapiens); experiment: Competitive inhibition of ER-alpha (unknown origin)-GRIP1 interaction expressed in human HepG2 cells assessed as change in reporter gene activity after 40 hrs relative to control; type: cell-based; design: concentration or dose not given beside the values; summary of the method: as §2
[10] = biological target: T1, Estrogen receptor (Homo sapiens); experiment: Competitive inhibition of ER-alpha (unknown origin)-GRIP1 interaction expressed in human HepG2 cells assessed as decrease in reporter gene activity at >50 uM after 40 hrs in presence of estradiol relative to control; type: cell-based; design: scale not given: the % may be the effect or the level left; summary of the method: as §2
[11] = biological target: T1, Estrogen receptor (Homo sapiens); experiment: Inhibition of ER-alpha (unknown origin) transcriptional activity expressed in ER-negative human SKBR3 cells coexpressing ERE assessed as increase in reporter gene activity at <20 uM after 40 hrs relative to control; type: cell-based; design: scale not given: the % may be the effect or the level left; settings: SK-BR-3; summary of the method: as §1
[12] = biological target: T1, Estrogen receptor (Homo sapiens); experiment: Inhibition of ER-alpha (unknown origin) transcriptional activity expressed in ER-negative human SKBR3 cells coexpressing ERE assessed as change in reporter gene activity after 40 hrs relative to control; type: cell-based; design: concentration or dose not given beside the values; settings: SK-BR-3; summary of the method: as §1
[13] = biological target: T1, Estrogen receptor (Homo sapiens); experiment: Competitive inhibition of ER-alpha (unknown origin)-GRIP1 interaction expressed in human HepG2 cells assessed as decrease in reporter gene activity at <20 uM after 40 hrs in presence of estradiol relative to control; type: cell-based; design: scale not given: the % may be the effect or the level left; summary of the method: as §2
[14] = biological target: T1, Estrogen receptor (Homo sapiens); experiment: Inhibition of ER-alpha (unknown origin) transcriptional activity expressed in ER-negative human SKBR3 cells coexpressing ERE assessed as decrease in reporter gene activity at <20 uM after 40 hrs relative to control; type: cell-based; design: scale not given: the % may be the effect or the level left; settings: SK-BR-3; summary of the method: as §1
[15] = biological target: T1, Estrogen receptor (Homo sapiens); experiment: Inhibition of ER-alpha (unknown origin) transcriptional activity expressed in ER-negative human SKBR3 cells coexpressing ERE assessed as decrease in reporter gene activity at <20 uM after 40 hrs in presence of estradiol relative to control; type: cell-based; design: scale not given: the % may be the effect or the level left; settings: SK-BR-3; summary of the method: as §1
Estrogen receptor [16] = biological target: T2, Estrogen receptor (Homo sapiens, UniProt P03372); experiment: Mixed-type inhibition of ER-alpha (unknown origin) expressed in ER-negative human SKBR3 cells coexpressing ERE using estradiol as substrate; type: cell-based, SK-BR-3
T2 sequence (P03372 whole entry): T1 sequence (whole entry)

[17] = biological target: T1, Estrogen receptor (Homo sapiens); experiment: Competitive inhibition of ER-alpha (unknown origin)-GRIP1 interaction expressed in human HepG2 cells assessed as decrease in reporter gene activity at <20 uM after 40 hrs relative to control; type: cell-based; design: scale not given: the % may be the effect or the level left; summary of the method: as §2
Estrogen receptor [18] = biological target: T2, Estrogen receptor; experiment: Competitive inhibition of ER-alpha (unknown origin) ligand binding pocket expressed in ER-negative human SKBR3 cells coexpressing ERE using estradiol as substrate; type: cell-based, SK-BR-3
Summary of the method: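 SKBR3 (ER-negative breast cancer) cells were transfected with RST7–ERα, a 3xERE-TATA-luciferase reporter and a pCMV-β-gal normalization control. […] Cells were incubated 40 h, then luciferase reporter activity was read.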

[19] = biological target: T1, Estrogen receptor (Homo sapiens); experiment: Inhibition of ER-alpha (unknown origin) transcriptional activity expressed in ER-negative human SKBR3 cells coexpressing ERE assessed as increase in reporter gene activity at 20 to 50 uM after 40 hrs relative to control; type: cell-based; design: scale not given: the % may be the effect or the level left; settings: SK-BR-3; summary of the method: as §1

| SMILES | Activity [2] [%] | Activity [3] [%] | Activity (HepG2 [4]) | Activity (HepG2 [5]) | Activity [6] [%] | Activity [7] [%] | Activity [9] [%] | further results |
| --- | --- | --- | --- | --- | --- | --- | --- | --- |
| CCOC(=O)COc1ccc(-c2ccc(OCCN(C)C)c(Cc3ccc4ccccc4c3)c2)cc1Cc1ccc2ccccc2c1 | > 50 | < 20 | Toxic | Toxic | > 50 | < 20 | – | Activity [1]: Toxic; Activity [8]: Toxic |
| CCOC(=O)COc1ccc(-c2ccc(OCCN(C)C)c(CC3CCCCC3)c2)cc1CC1CCCCC1 | > 50 | < 20 | – | – | – | – | < 20 | Activity [1]: Toxic; Activity [10]: > 50%; Activity [8]: Toxic |
| CCOC(=O)COc1ccc(-c2ccc(O)c(CC3CCCCC3)c2)cc1 | – | < 20 | – | – | – | – | < 20 | Activity [1]: Toxic; Activity [10]: > 50%; Activity [11]: > 50%; Activity [8]: Toxic |
| CCCCCCCc1cc(-c2ccc(OCC(=O)OCC)c(CCCCCCC)c2)ccc1O | – | < 20 | – | – | – | < 20 | < 20 | Activity [12]: < 20% |
| CCCCCCCc1cc(-c2ccc(OCC(=O)OCC)c(CCCCCCC)c2)ccc1OCCN(C)C | > 50 | < 20 | – | – | > 50 | < 20 | – | – |
| CCCCCCCc1cc(-c2ccc(OCCN(C)C)cc2)ccc1OCC(=O)OCC | – | < 20 | – | – | – | – | < 20 | Activity [10]: > 50%; Activity [12]: < 20% |
| CCOC(=O)COc1ccc(-c2ccc(OCCN(C)C)cc2)cc1CC1CCCCC1 | – | – | – | – | – | – | – | Activity [13]: > 50%; Activity [14]: > 50%; Activity [15]: > 50%; IC50 (Estrogen receptor [16]): 12.7 µM; Activity [17]: > 50% |
| CCOC(=O)COc1ccc(-c2ccc(OCCN(C)C)c(Cc3ccc(-c4ccccc4)cc3)c2)cc1 | – | – | Toxic | Toxic | – | – | – | Activity [13]: > 50%; Activity [14]: > 50%; Activity [15]: > 50%; IC50 (Estrogen receptor [18]): 3.1 µM; Activity [17]: > 50% |
| CCOC(=O)COc1ccc(-c2ccc(OCCN(C)C)cc2)cc1Cc1ccc2ccccc2c1 | – | – | Toxic | Toxic | – | – | – | Activity [13]: > 50%; Activity [14]: > 50%; Activity [15]: > 50%; IC50 (Estrogen receptor [18]): 3.2 µM; Activity [17]: > 50% |
| CCCCCCCc1cc(-c2ccc(OCC(=O)OCC)cc2)ccc1OCCN(C)C | > 50 | < 20 | – | – | > 50 | < 20 | – | – |
| CCOC(=O)COc1ccc(-c2ccc(O)cc2)cc1Cc1ccc(-c2ccccc2)cc1 | > 50 | < 20 | Toxic | Toxic | > 50 | < 20 | – | – |
| CCOC(=O)COc1ccc(-c2ccc(OCCN(C)C)c(Cc3ccc(-c4ccccc4)cc3)c2)cc1Cc1ccc(-c2ccccc2)cc1 | – | < 20 | – | – | – | < 20 | < 20 | Activity [19]: > 50% |

From ChEMBL document CHEMBL3108721, “4,4'-Unsymmetrically substituted 3,3'-biphenyl alpha helical proteomimetics as potential coactivator binding inhibitors” (Bioorg Med Chem, 2014)
